Here are results for six compounds from ChEMBL document CHEMBL4196163, “In Silico Identification of Piperidinyl-amine Derivatives as Novel Dual Binders of Oncogene c-myc/c-Kit G-quadruplexes” (ACS Med Chem Lett, 2018).

What is called IC50 is the concentration needed to halve the response being measured. By ΔTm is commonly meant the change in melting temperature against a reference sample. In general, Kd refers to the concentration at which binding is half-saturated.

One assay has as its system dsDNA. Briefly: Binding affinity to double stranded DNA (unknown origin) assessed as change in melting temperature at 20 uM by fluorescence assay. In kind it is nucleic-acid assay.
Assay [1] in a line: (§1) Cytotoxicity against human HMC-1.2 cells assessed as reduction in cell viability after 72 hrs by Alamar blue assay. In kind it is functional, cell-based. The method in brief: (§2)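 Cells were exposed to the compound for 72 h, and viability was read by Alamar Blue. IC50 values were taken from dose-response curves, with linear regression coefficients (R2) reported.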
(The colour change of resazurin is a common sign of viable cells or microbes.)

The species entered for the next assay is Homo sapiens. Described as §1. Format: functional, cell-based. The method, boiled down:
as §2

The subject of the next assay is HGC-27. The assay is described as follows: Cytotoxicity against human HGC27 cells assessed as reduction in cell viability after 72 hrs by Alamar blue assay. In kind it is functional, cell-based. As to conditions: for IC50: HGC-27, 72 h. The method, boiled down: as §2
In assay [2] the test system is Quadruplex DNA. The assay is described as follows: Stabilization of 5'-biotinylated c-Kit G-quadruplex DNA (unknown origin) by surface plasmon resonance assay. In kind it is nucleic-acid assay. (In SPR one partner is held on a chip, and binding of the other changes the refractive index at the surface.)
Assay [3] relates to Quadruplex DNA. Briefly: Stabilization of c-Kit G-quadruplex DNA (unknown origin) by circular dichroism method. Format: nucleic-acid assay.
For assay [4], the system named is Quadruplex DNA. The assay is described as follows: Binding affinity to 5'-Dabcyl/3'-FM labeled c-Kit G-quadruplex DNA (unknown origin) assessed as change in melting temperature at 20 uM by fluorescence assay. Format: nucleic-acid assay. The method in brief: (§3)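 Fluorescence melting of end-labelled oligonucleotides matching the c-myc and c-Kit G4 sequences used in the virtual screen. Melting profiles were recorded with and without increasing ligand concentrations.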

The test system of assay [5] is Quadruplex DNA. The assay is described as follows: Binding affinity to 5'-Dabcyl/3'-FM labeled c-myc G-quadruplex DNA (unknown origin) assessed as change in melting temperature at 20 uM by fluorescence assay. Format: nucleic-acid assay. The method, boiled down:
as §3

Assay [6] relates to Quadruplex DNA. Briefly: Stabilization of c-myc G-quadruplex DNA (unknown origin) by circular dichroism method. In kind it is nucleic-acid assay.

Activity calls are given as the source filed them. No cut-off for these calls is given here.

Regarding `Cc1ccc(COc2ccc(CNCC3CCNCC3)cc2)cc1`, the result in the assay with dsDNA was inactive. Besides, the values for the half-maximal inhibitory concentration (IC50) (in assay [1]; in the assay with HGC-27) were 4 µM and 4.22 µM, respectively. The Activity result in the assay filed under Homo sapiens, with HGC-27 and in the assay with Quadruplex DNA [2] was “Dose-dependent effect” each time. Also, the result in the assay on Quadruplex DNA [3] and in the assay with Quadruplex DNA [6] was Active. Besides, the ΔTm in the assay with Quadruplex DNA [4] worked out at 2.3 °C; with Quadruplex DNA [5] it was 1.3 °C.

For `Cc1cc(-c2ccc(CNCC3CCNCC3)o2)ccc1Br`, the ΔTm with dsDNA worked out at 1.5 °C; with Quadruplex DNA [4], 3 °C; in the assay with Quadruplex DNA [5] it was 2 °C. Moreover, the IC50 is 2.56 µM in [1] and 2.55 µM in the assay with HGC-27. For the same compound, the Activity result in the assay listed under Homo sapiens and in the assay on HGC-27 was “Dose-dependent effect” throughout. The outcome in the assay on Quadruplex DNA [3] and in the assay on Quadruplex DNA [6] was Active.

For `CC(C)CC(N)C(=O)NC1CCN(C(=O)Cn2ccc3ccncc32)CC1` (stereo not drawn), the outcome in the assay with dsDNA was inactive. Also, the thermal shift (ΔTm) with Quadruplex DNA [4] is 0.3 °C; in the assay on Quadruplex DNA [5], 0.1 °C.

`CCOc1cc(CNCC2CCNCC2)ccc1OCc1ccc(Cl)cc1`: the result in the assay on dsDNA was inactive. Moreover, the results for the half-inhibitory concentration (IC50) (in [1]; with HGC-27) were 2.56 µM and 2.37 µM, respectively. Moreover, the Activity entry in the assay filed under Homo sapiens, in the assay on HGC-27 and in the assay with Quadruplex DNA [2] was “Dose-dependent effect” throughout. The compound also yielded a dissociation constant (Kd) at Quadruplex DNA [3] of 18 µM. Besides, the thermal shift (ΔTm) is 3.2 °C in the assay with Quadruplex DNA [4] and 5.4 °C with Quadruplex DNA [5]. Moreover, the outcome with Quadruplex DNA [6] was Active.

Take `CC(C)(N)C(=O)NC1CCN(C(=O)Cn2ccc3ccncc32)CC1`: in the assay with dsDNA, the outcome was inactive. The ΔTm in the assay with Quadruplex DNA [4] came to 0.1 °C; with Quadruplex DNA [5] it was 0.6 °C.

As to `CCn1cc(C(NC(=O)CCCN)c2ccc(F)cc2)c2ccncc21` (stereo not drawn), the result in the assay on dsDNA was inactive. The ΔTm amounted to 1.1 °C in the assay on Quadruplex DNA [4] and 0.4 °C in the assay on Quadruplex DNA [5].
